Calls of active or inactive are those of the source. The rule behind the calls is not given here. Some results are limits rather than exact numbers.

Data set [1] has as its target T1, Phospholipase A2 group V (Homo sapiens) (UniProt P39877).
T1 sequence (whole entry): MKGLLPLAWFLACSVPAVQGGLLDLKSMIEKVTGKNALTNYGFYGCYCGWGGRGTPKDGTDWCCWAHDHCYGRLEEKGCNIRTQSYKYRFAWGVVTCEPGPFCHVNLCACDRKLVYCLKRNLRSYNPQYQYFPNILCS
In words: Inhibition of human group 5 sPLA2 at 30 uM. The method in brief:
(§1)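 Recombinant human sPLA2 expressed in E. coli, at 40 pM for group V or 20 pM for group X, preincubated with inhibitor 10 min (15 min in legends). Buffer is 100 mM Tris pH 8.0, 10 mM CaCl2, 0.1% BSA. Substrate is E. coli membranes carrying 100,000 dpm 3H-oleate phospholipids, 15 min at room temperature. Reaction stopped with EDTA/fatty-acid-free BSA and centrifuged; supernatant radioactivity counted. Single 30 µM or concentration series for IC50; at least three experiments.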

The species named for another data set is Homo sapiens. The data set can be described thus: Inhibition of methionine aminopeptidase.
In data set [2] the target is T2, Phospholipase A2, membrane associated (Homo sapiens) (UniProt P14555).
T2 sequence (whole entry): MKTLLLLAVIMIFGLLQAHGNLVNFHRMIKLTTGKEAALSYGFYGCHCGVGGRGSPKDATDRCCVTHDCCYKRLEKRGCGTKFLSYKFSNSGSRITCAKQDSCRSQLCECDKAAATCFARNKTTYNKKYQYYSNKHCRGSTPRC
In words: Inhibition of human group 2A sPLA2 at 30 uM. An outline of the steps:
(§2)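 Recombinant human group IB or IIA sPLA2 from E. coli, enzyme level set for linear hydrolysis. Preincubated 10 min with inhibitor at 30 µM in 100 mM Tris pH 8.0, 10 mM CaCl2, 0.1% BSA. 3H-oleate-labelled E. coli membrane substrate added for 15 min at room temperature. Stopped with EDTA/BSA, centrifuged at 14000g, released radioactivity counted; expressed as percent inhibition.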

The target in the next data set is T3, Sulfotransferase 1E1 (Homo sapiens, UniProt P49888).
T3 sequence (P49888 whole entry): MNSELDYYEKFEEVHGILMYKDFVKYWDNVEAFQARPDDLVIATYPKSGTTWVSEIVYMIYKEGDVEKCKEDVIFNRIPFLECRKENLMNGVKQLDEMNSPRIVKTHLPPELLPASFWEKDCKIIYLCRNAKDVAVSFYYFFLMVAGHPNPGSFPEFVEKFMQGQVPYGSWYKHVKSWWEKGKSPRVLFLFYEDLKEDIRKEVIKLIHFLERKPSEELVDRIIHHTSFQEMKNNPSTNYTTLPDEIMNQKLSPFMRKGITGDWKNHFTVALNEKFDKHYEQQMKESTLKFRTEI
The data set can be described thus: Inhibition of human estrogen sulfotransferase.

The target of data set [3] is T4, Group 3 secretory phospholipase A2 (Homo sapiens) (UniProt Q9NZ20).
T4 sequence (whole entry): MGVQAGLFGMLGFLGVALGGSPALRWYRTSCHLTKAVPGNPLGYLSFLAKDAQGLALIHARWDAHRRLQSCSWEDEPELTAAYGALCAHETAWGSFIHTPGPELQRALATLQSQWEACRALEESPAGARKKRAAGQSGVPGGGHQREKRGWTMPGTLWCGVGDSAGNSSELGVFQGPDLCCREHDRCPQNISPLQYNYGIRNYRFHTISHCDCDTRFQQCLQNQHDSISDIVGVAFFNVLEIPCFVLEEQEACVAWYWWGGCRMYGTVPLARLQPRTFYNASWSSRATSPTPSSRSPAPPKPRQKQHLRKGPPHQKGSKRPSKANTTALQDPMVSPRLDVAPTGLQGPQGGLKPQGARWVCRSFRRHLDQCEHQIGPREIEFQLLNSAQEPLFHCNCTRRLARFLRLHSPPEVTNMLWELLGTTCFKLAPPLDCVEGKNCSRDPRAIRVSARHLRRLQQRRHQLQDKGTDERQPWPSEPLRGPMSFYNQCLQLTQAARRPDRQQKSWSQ
In words: Inhibition of human group 3 sPLA2 at 10 uM. The method in brief:
(§3)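 Human group III sPLA2 catalytic domain made in Drosophila S2 cells. Inhibitor at 10 or 100 µM preincubated 10 min with enzyme in Tris pH 8.0 buffer with 10 mM CaCl2 and 0.1% BSA. Then 15 min room-temperature hydrolysis of 3H-oleate-labelled E. coli membranes. Stopped with EDTA and fatty-acid-free BSA; supernatant counts after centrifugation.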

Data set [4] has as its target Phospholipase A2 (Homo sapiens) (UniProt P04054). In words: Inhibition of human group 1B sPLA2 at 30 uM. An outline of the steps: as §2
Data set [5] deals with T4, Group 3 secretory phospholipase A2 (Homo sapiens). The data set can be described thus: Inhibition of human group 3 sPLA2 at 100 uM. An outline of the steps: as §3
The target in data set [6] is T5, Purine nucleoside phosphorylase (Homo sapiens) (UniProt P00491).
T5 sequence (whole entry): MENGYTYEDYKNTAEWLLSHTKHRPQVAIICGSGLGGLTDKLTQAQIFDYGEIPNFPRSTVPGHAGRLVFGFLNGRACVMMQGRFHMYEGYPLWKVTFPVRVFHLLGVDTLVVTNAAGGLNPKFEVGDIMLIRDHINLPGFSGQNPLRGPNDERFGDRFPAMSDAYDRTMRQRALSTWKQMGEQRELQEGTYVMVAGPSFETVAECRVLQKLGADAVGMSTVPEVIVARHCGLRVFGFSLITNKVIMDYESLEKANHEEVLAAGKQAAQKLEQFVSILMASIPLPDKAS
The data set can be described thus: Inhibition of human purine nucleoside phosphorylase.

Data set [7] deals with T6, Thymidine kinase (Human alphaherpesvirus 1) (UniProt Q9QNF7).
T6 sequence (whole entry): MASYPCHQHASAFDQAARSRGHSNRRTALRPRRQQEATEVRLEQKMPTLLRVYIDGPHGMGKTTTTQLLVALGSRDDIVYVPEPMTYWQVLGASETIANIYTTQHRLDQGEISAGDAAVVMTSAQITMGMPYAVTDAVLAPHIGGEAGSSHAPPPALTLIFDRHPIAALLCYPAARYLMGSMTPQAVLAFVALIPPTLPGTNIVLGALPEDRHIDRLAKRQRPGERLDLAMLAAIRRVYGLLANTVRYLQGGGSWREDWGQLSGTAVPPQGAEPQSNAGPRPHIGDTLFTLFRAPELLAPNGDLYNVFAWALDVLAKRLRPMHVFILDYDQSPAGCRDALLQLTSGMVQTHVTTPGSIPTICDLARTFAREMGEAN
In words: Inhibition of Herpes simplex virus type 1 thymidine kinase.

A further data set concerns the target T7, Phospholipase A2 group V (Homo sapiens, UniProt P39877).
T7 sequence (P39877 whole entry): T1 sequence (whole entry)
The data set can be described thus: Inhibition of human group 5 sPLA2. An outline of the steps:
as §1

Data set [8] concerns the target T8, Group 10 secretory phospholipase A2 (Homo sapiens, UniProt O15496).
T8 sequence (O15496 whole entry): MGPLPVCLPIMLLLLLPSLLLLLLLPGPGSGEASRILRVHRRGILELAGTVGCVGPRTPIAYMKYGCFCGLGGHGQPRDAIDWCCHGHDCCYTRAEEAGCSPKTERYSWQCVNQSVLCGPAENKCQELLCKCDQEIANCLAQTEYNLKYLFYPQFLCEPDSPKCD
The data set can be described thus: Inhibition of human group 10 sPLA2. An outline of the steps:
as §1

The target in data set [9] is T9, Group 10 secretory phospholipase A2 (Homo sapiens) (UniProt O15496).
T9 sequence (whole entry): T8 sequence (O15496 whole entry)
The data set can be described thus: Inhibition of human group 10 sPLA2 at 30 uM. The method in brief: as §1

In data set [10] the target is T10, Purine nucleoside phosphorylase (Toxoplasma gondii, UniProt Q2HXR2).
T10 sequence (Q2HXR2 whole entry): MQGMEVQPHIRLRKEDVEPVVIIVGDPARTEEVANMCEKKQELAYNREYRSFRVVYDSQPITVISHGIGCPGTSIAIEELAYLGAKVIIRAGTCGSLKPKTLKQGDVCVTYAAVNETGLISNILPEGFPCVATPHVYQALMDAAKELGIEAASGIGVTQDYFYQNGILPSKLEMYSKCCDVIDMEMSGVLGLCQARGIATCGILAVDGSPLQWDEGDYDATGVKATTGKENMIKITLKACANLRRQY
The data set can be described thus: Inhibition of Toxoplasma gondii purine nucleoside phosphorylase.

Sequence of Phospholipase A2 (Homo sapiens) (P04054 23-148 limits assumed): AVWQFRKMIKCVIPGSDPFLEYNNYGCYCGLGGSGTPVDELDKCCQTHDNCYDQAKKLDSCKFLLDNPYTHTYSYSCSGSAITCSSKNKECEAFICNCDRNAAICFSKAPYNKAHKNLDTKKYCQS

In data set [1], `CN1CN(CC(=O)OC(C)(C)C)C(=O)N[C@@H](Cc2ccccc2)C1=O` yielded an inhibition above 70%.

For `CN1CN(CC(=O)O)C(=O)N[C@@H](Cc2ccccc2)C1=O`, the outcome (in the data set filed under Homo sapiens; in [3]; in [4]; in data set [5]; in [6]; in [7]) was inactive. Further, in data set [2], the inhibition was 25%. Moreover, at Sulfotransferase 1E1, the Activity result is reported as “Not Active”.

In data set [1], `CN1CN(CC(=O)OC(C)(C)C)C(=O)N(CC(=O)OC(C)(C)C)[C@@H](Cc2ccccc2)C1=O` registered an inhibition above 70%. For the same compound, the IC50 (against Phospholipase A2 group V; in data set [8]) was 11 µM each time.

`CC(C)(C)OC(=O)CN1C(=O)N[C@@H](Cc2ccccc2)C(=O)N2CCC[C@@H]12`: the inhibition in data set [1] was above 70%.

As to `CC(C)C[C@@H]1NC(=O)NCN(C)C1=O`, the outcome (in the data set listed under Homo sapiens; in [3]; in data set [5]; in data set [6]; in [7]) was inactive. Moreover, on Sulfotransferase 1E1, the Activity result was “Not Active”.

Turning to `CN1CNC(=O)N[C@@H](CN)C1=O`, the outcome (in the data set filed under Homo sapiens; in data set [3]; in data set [5]; in data set [6]; in data set [7]) was inactive. For the same compound, at Sulfotransferase 1E1, the Activity entry is given as “Not Active”.

For `CN1CN(CCCC(=O)O)C(=O)N[C@@H](Cc2ccccc2)C1=O`, the inhibition in data set [1] and in data set [9] was above 70% throughout.

For the compound `CN1CN(C/C=C/C(=O)O)C(=O)N[C@@H](Cc2ccccc2)C1=O`, the inhibition in data set [1] and in data set [9] was above 70% in each case. The values for the IC50 (against Phospholipase A2 group V; in data set [8]) were 12 µM and 10 µM, respectively.

In data set [1], `CN1C(=O)[C@H](Cc2ccccc2)NC(=O)N[C@@H]1Cc1ccccc1` returned an inhibition above 70%. The IC50 against Phospholipase A2 group V was found to be 11 µM; in [8], 13 µM.

`CN1CN(C/C=C/C(=O)OC(C)(C)C)C(=O)N[C@@H](Cc2ccccc2)C1=O` had an inhibition in data set [9] above 70%.

On to `O=C1N[C@@H](Cc2ccccc2)C(=O)N2C[C@H](O)C[C@H]2N1`, for which the result (in the data set listed under Homo sapiens; in data set [3]; in data set [5]; in data set [6]; in data set [7]) was inactive. For the same compound, the Activity result at Sulfotransferase 1E1 was “Not Active”.

In the case of `CC(C)(C)OC(=O)CN1C(=O)N[C@@H](Cc2ccc3ccccc3c2)C(=O)N2CCC[C@@H]12`, in data set [1], the inhibition was above 70%.

`CC(C)[C@@H]1NC(=O)N(Cc2ccccc2)CN(C)C1=O`: the inhibition in [1] and in data set [9] was above 70% each time.

In [1], `CN1CN(CC(=O)O)C(=O)N(CC(=O)O)[C@@H](Cc2ccccc2)C1=O` came in with an inhibition above 70%.

On to `CC(C)[C@@H]1NC(=O)N(CC(=O)OC(C)(C)C)CN(C)C1=O`, for which the inhibition in [1] and in data set [9] was above 70% throughout. In addition, the IC50 is 12 µM against Phospholipase A2 group V and 11 µM in data set [8].

For `O=C1[C@@H]2Cc3ccccc3CN2C(=O)N[C@@H]2CCCN12`, the outcome (in the data set listed under Homo sapiens; in [3]; in data set [5]; in data set [6]; in data set [7]) was inactive. The Activity entry on Sulfotransferase 1E1 is on record as “Not Active”.

For the compound `C[C@@H]1NC(=O)NC2Cc3ccccc3CN2C1=O` (stereo partly drawn), the result (in the data set filed under Homo sapiens; in data set [3]; in data set [5]; in data set [6]; in data set [7]) was inactive. At Sulfotransferase 1E1, the Activity entry is on record as “Not Active”.

Compound `CN1CN(CC(=O)OC(C)(C)C)C(=O)N[C@@H](Cc2ccc3ccccc3c2)C1=O` showed an inhibition in data set [1] above 70%.

`CC(C)(C)OC(=O)CN1C(=O)N(CC(=O)OC(C)(C)C)[C@@H](Cc2ccccc2)C(=O)N2CCC[C@H]21`: the inhibition in [9] is above 70%.

On to `O=C1N[C@@H](Cc2ccccc2)C(=O)N2C[C@H](OCc3ccccc3)C[C@H]2N1`, for which the outcome (in the data set filed under Homo sapiens; in data set [3]; in [5]; in data set [6]; in data set [7]) was inactive. Also, the Activity entry on Sulfotransferase 1E1 was “Not Active”. This compound had a Ki in data set [10] of 8 µM.

As to `CN1CNC(=O)N[C@@H](Cc2ccccc2)C1=O`, the outcome (in the data set listed under Homo sapiens; in [3]; in data set [5]; in data set [6]; in data set [7]) was inactive. Besides, at Sulfotransferase 1E1, the Activity result was “Not Active”.

With `COC(=O)CN1CN(C)C(=O)[C@H](Cc2ccccc2)NC1=O`, the inhibition in [1] is above 70%.

In turn, `CN1CN(CCCC(N)=O)C(=O)N[C@@H](Cc2ccccc2)C1=O` returned an inhibition in [1] above 70%.

Broadly, the inhibition is the share of the control response that was lost under treatment. Lower therefore signals a response near the control. Broadly, the IC50 is the concentration needed to halve the response being measured. The low end stands for inhibition by little substance, the high end for a need for much substance. By Ki is commonly meant a dissociation constant, usually derived from enzyme kinetics or from competition with a known ligand. Low values mean higher affinity, high ones lower affinity.

Values taken from ChEMBL document CHEMBL1137329, “In silico-guided target identification of a scaffold-focused library: 1,3,5-triazepan-2,6-diones as novel phospholipase A2 inhibitors” (J Med Chem, 2006).
